# Results gathered from unrelated publications.
# Target: MAP kinase-activated protein kinase 2 (MAPKAPK2, Homo sapiens, UniProt P49137)
SMILES,assay,conditions,quantity,value
C=CC(=O)N1CCC[C@@H](n2nc(-c3ccc(Oc4ccccc4)cc3)c3c(N)ncnc32)C1,"enzyme activity, inhibitor",1 µM,inhibition,0%
C1=C/COCc2cc(ccc2OCCN2CCCC2)Nc2nccc(n2)-c2cccc(c2)COC/1,binding,0.1 µM,remaining binding,100%
CN1CCN(C(=O)c2ccc(NC(=O)Nc3ccc(N(C)c4ccnc(Nc5ccc(CS(C)(=O)=O)cc5)n4)cc3)cc2)CC1,binding,1 µM,remaining binding,100%
CCCCC(=O)Nc1ccc(-c2ccc3ncn(CCC)c(=O)c3c2)cn1,"binding, competition with immobilised ligand",0.5 µM,remaining binding,100%
N#Cc1ccc(NC(=O)Nc2ccccc2)cc1,"cell-free assay, competition with immobilised ligand",25 µM,remaining binding,65%
C=CC(=O)N1CCC([C@@H]2CCNc3c(C(N)=O)c(-c4ccc(Oc5ccccc5)cc4)nn32)CC1,"enzyme activity, inhibitor",1 µM,inhibition,29%
C#Cc1cnc(Nc2ccnc(CO)c2)nc1Nc1ccccc1S(C)(=O)=NC#N (stereo not drawn),cell-free assay,1 µM,remaining signal,100%
COc1ccc2oc(-c3ccc4nc(N)oc4c3)c/c(=N\c3ccccc3NC(=O)CCN)c2c1,binding,1 µM,remaining binding,103%
COc1ccc2[nH]c3c4[nH]c5ccc(OC)cc5c4c4c(c3c2c1)C(=O)NC4=O,binding,1 µM,remaining binding,100%
